Results taken from ChEMBL document CHEMBL1130391, “Novel agonists of 5HT2C receptors. Synthesis and biological evaluation of substituted 2-(indol-1-yl)-1-methylethylamines and 2-(indeno[1,2-b]pyrrol-1-yl)-1-methylethylamines. Improved therapeutics for obsessive compulsive disorder” (J Med Chem, 1997).

What was measured:
[1] = molecular target: T1, 5-hydroxytryptamine receptor 2C (Rattus norvegicus) (UniProt P08909); assay: Induction of penile erection in rats following p.o. administration, indicative of 5-HT 2c receptor activation; assay type: functional, organism-based
T1 sequence (whole entry): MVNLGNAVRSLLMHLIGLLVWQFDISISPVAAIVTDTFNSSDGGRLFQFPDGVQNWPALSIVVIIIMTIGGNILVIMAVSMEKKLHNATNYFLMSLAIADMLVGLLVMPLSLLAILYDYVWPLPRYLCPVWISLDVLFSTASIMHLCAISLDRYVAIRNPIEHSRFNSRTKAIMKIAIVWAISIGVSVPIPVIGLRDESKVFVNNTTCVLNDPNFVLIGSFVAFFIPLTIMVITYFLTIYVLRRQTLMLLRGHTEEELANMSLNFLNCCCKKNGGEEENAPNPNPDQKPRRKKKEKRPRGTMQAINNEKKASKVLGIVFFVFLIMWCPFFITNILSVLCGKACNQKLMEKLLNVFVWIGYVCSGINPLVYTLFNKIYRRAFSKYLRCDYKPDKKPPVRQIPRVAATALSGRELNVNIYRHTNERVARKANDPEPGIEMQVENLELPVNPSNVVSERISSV
How it was run: (§1)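 Male erection counts in RORO rats, 8 per dose, over 45 min. Drug is given in 0.3% Tween-80 in saline, sc at 5 mL/kg or orally at 10 mL/kg. Vehicle controls are included, and doses are expressed as salt weight. ED₅₀ by probit analysis, or the approximate dose at which half the rats respond.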

[2] = molecular target: T1, 5-hydroxytryptamine receptor 2C (Rattus norvegicus); assay: Induction of penile erection in rats after subcutaneous administration, indicative of 5-HT 2c receptor activation; assay type: functional, organism-based; how it was run: as §1
[3] = molecular target: 5-hydroxytryptamine receptor 2A (Homo sapiens, UniProt P28223); assay: Binding affinity against human 5-hydroxytryptamine 2A receptor using displacement of [3H]5-HT
[4] = molecular target: T2, 5-hydroxytryptamine receptor 2C (Homo sapiens, UniProt P28335); assay: Binding affinity against human 5-hydroxytryptamine 2C receptor using displacement of [3H]DOB
T2 sequence (P28335 whole entry): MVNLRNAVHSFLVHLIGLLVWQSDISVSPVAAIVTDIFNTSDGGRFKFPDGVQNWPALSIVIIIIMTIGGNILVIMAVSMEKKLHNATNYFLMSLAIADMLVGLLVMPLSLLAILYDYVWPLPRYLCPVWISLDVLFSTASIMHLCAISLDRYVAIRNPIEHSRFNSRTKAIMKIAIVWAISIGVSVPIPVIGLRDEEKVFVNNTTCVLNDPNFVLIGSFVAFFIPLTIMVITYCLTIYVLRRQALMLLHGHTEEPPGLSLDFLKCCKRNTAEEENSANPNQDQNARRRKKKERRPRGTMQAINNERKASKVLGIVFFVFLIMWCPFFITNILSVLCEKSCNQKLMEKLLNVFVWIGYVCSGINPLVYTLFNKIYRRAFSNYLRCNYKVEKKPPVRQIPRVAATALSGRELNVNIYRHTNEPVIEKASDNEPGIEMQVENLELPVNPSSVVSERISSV

[5] = molecular target: T1, 5-hydroxytryptamine receptor 2C (Rattus norvegicus); assay: Intrinsic 5-HT 2c receptor activity as induced IP3 turnover in vitro in rat choroid plexus; assay type: functional, tissue-based
How it was run: (§2)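 Rat choroid plexus preloaded with [³H]myoinositol for 1 h at 37 °C in oxygenated Krebs. LiCl 10 mM and pargyline 10 µM added, then compound 10 min later. Six concentrations, top 0.1 mM, incubated 0.5 h at 37 °C. Stopped with HClO₄/EDTA, then IP₃ isolated. Three measures per point. Intrinsic activity is the maximum relative to 10 µM 5HT.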

[6] = molecular target: T3, 5-hydroxytryptamine receptor 2C (Rattus norvegicus, UniProt P08909); assay: Efficacy (pEC50) was evaluated for 5-HT2C receptor-mediated stimulation of IP3 formation in vitro in choroid plexus of the rat; assay type: functional, tissue-based; how it was run: as §2
T3 sequence (P08909 whole entry): T1 sequence (whole entry)

[7] = system: Rattus norvegicus; assay: Compound was tested in schedule induced polydipsia in rats expressed as %maximum suppression at minimum effective dose of 3 mg/kg intraperitoneally; assay type: functional; details: route intraperitoneal
[8] = system: Rattus norvegicus; assay: Compound was tested in schedule induced polydipsia in rats expressed as %maximum suppression at minimum effective dose of 10 mg/kg intraperitoneally; assay type: functional; details: route intraperitoneal
[9] = system: Rattus norvegicus; assay: Compound was tested in schedule induced polydipsia in rats expressed as %maximum suppression at minimum effective dose of 1 mg/kg intraperitoneally; assay type: functional; details: route intraperitoneal

5-hydroxytryptamine receptor 2A, sequence (P28223 whole entry): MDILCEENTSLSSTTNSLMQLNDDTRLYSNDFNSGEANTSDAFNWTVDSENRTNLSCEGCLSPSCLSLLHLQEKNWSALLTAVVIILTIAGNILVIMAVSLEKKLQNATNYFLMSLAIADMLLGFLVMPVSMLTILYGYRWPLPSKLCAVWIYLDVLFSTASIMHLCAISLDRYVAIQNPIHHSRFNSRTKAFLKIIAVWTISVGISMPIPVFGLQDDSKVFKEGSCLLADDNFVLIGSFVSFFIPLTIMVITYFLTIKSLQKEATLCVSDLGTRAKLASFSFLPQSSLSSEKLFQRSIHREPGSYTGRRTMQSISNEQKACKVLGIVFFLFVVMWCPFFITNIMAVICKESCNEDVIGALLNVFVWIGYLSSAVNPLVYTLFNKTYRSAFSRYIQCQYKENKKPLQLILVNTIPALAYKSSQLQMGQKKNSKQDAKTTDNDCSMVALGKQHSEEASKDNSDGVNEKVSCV

Structure (SMILES)	ED50 [1]	ED50 [2]	Ki [3]	Ki [4]	Efficacy [5]	EC50 [6]	Max suppression [7]	Max suppression [8]	Max suppression [9]
COc1ccc2c(c1)-c1c(ccn1C[C@@H](C)N)C2	> 30 mg/kg	2 mg/kg	0.126 µM	0.00398 µM	0.8	7.94 µM	–	–	–
CC(N)Cn1ccc2cc(Cl)c(F)cc21 (configuration not stated)	15 mg/kg	1 mg/kg	0.0398 µM	0.002 µM	1	0.398 µM	-88%	–	–
CC(N)Cn1ccc2c1-c1cc(F)ccc1C2(C)C (configuration not stated)	> 30 mg/kg	2.7 mg/kg	0.0316 µM	0.00501 µM	1	0.2 µM	–	–	–
C[C@H](N)Cn1ccc2cc(F)c(F)cc21	10 mg/kg	0.3 mg/kg	0.1 µM	0.001 µM	1	0.2 µM	-73%	–	–
Cc1cccc2c1ccn2CC(C)N (configuration not stated)	> 30 mg/kg	3.2 mg/kg	0.1 µM	0.00631 µM	0.6	2.51 µM	–	–	–
CC(N)Cn1ccc2cc(F)ccc21 (configuration not stated)	2.7 mg/kg	1 mg/kg	0.158 µM	0.00631 µM	1	1.58 µM	-97%	–	–
COc1cccc2c1-c1c(ccn1CC(C)N)C2 (configuration not stated)	–	> 10 mg/kg	0.398 µM	0.0126 µM	0.7	6.31 µM	–	–	–
COc1ccc2c(c1)-c1c(ccn1CC(C)N)C2 (configuration not stated)	11 mg/kg	0.6 mg/kg	0.126 µM	0.001 µM	1	0.398 µM	–	-79%	–
COc1ccc2c(c1)-c1c(ccn1CC(C)N)C2(C)C (configuration not stated)	10 mg/kg	0.5 mg/kg	0.01 µM	0.000398 µM	1	0.1 µM	–	–	-75%
COc1cccc2c1ccn2CC(C)N (configuration not stated)	–	> 10 mg/kg	–	0.126 µM	0.3	12.6 µM	–	–	–
C[C@H](N)Cn1ccc2cc(F)c(Cl)cc21	5.5 mg/kg	0.5 mg/kg	0.0316 µM	0.00126 µM	1	0.2 µM	–	-90%	–
CC(N)Cc1c[nH]c2ccc(F)cc12 (configuration not stated)	9.9 mg/kg	0.8 mg/kg	0.0631 µM	0.01 µM	0.9	0.158 µM	–	–	-96%
CC(N)Cn1ccc2c(F)cccc21 (configuration not stated)	–	> 10 mg/kg	0.158 µM	0.00794 µM	0.7	1.26 µM	–	–	–
COc1ccc2c(c1)Cc1ccn(CC(C)N)c1-2 (configuration not stated)	–	> 10 mg/kg	0.398 µM	0.0126 µM	1	2 µM	–	–	–
CC(N)Cn1ccc2c1-c1cc(Br)ccc1C2 (configuration not stated)	–	> 10 mg/kg	0.1 µM	0.00398 µM	1	2.51 µM	–	–	–
C[C@@H](N)Cn1ccc2cc(F)c(F)cc21	30 mg/kg	2.7 mg/kg	0.1 µM	0.00398 µM	1	0.126 µM	–	–	–
CC(N)Cn1ccc2cc(Cl)ccc21 (configuration not stated)	> 30 mg/kg	2.3 mg/kg	0.2 µM	0.00794 µM	0.9	2 µM	–	–	–
CC(N)Cn1ccc2c1-c1cc(Cl)ccc1C2 (configuration not stated)	> 30 mg/kg	2.7 mg/kg	0.2 µM	0.00398 µM	0.8	2.51 µM	–	–	–
Cc1ccc2c(c1)-c1c(ccn1CC(C)N)C2 (configuration not stated)	–	> 10 mg/kg	0.0631 µM	0.00794 µM	1	0.501 µM	–	–	–
COc1ccc2c(ccn2CC(C)N)c1 (configuration not stated)	–	> 10 mg/kg	–	0.794 µM	0.3	10 µM	–	–	–
CC(N)Cn1ccc2cc(Br)ccc21 (configuration not stated)	> 30 mg/kg	4 mg/kg	0.158 µM	0.00398 µM	0.8	2 µM	–	–	–
C[C@H](N)Cn1ccc2c(Cl)c(F)ccc21	> 30 mg/kg	2.7 mg/kg	0.0398 µM	0.00126 µM	1	0.316 µM	-97%	–	–
CC(N)Cn1ccc2ccc(F)cc21 (configuration not stated)	> 30 mg/kg	0.3 mg/kg	0.251 µM	0.00398 µM	1	0.631 µM	–	–	–
CC(N)Cn1ccc2c1-c1cc(F)ccc1C2 (configuration not stated)	> 30 mg/kg	1.5 mg/kg	0.2 µM	0.00316 µM	1	0.631 µM	–	–	–
COc1ccc2c(c1)-c1c(ccn1C[C@H](C)N)C2	10 mg/kg	1.2 mg/kg	0.126 µM	0.001 µM	1	0.251 µM	–	–	-97%
Cc1ccc2c(ccn2CC(C)N)c1 (configuration not stated)	–	> 10 mg/kg	0.794 µM	0.0631 µM	0.9	2.51 µM	–	–	–
Cc1ccc2ccn(CC(C)N)c2c1 (configuration not stated)	> 30 mg/kg	3.3 mg/kg	0.794 µM	0.0158 µM	0.9	7.94 µM	–	–	–
C[C@@H](N)Cn1ccc2cc(F)c(Cl)cc21	> 30 mg/kg	2.1 mg/kg	0.0794 µM	0.01 µM	1	3.16 µM	–	–	–
